Experimental data from the RNAGym collection of RNA variant scans (doi:10.1126/science.aae0568).
Fewer inactive variants are shown than the library holds.

B1: tRNA (parent)
chain: GUUCCGUUGGCGUAAUGGUAACGCGUCUCCCUCCUAAGGAGAAGACUGCGGGUUCGAGUCCCGUACGGAACG

Variants of: B1
Experiment: yeast fitness relative to wild type (ratio to wild type); higher = fitter; tRNA-Arg(CCU), competitive growth, 37 C, YPD
In short: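 Gene amplicons from the start population and from each of six end populations were read by 100-nucleotide paired-end sequencing. Those end populations came from pooled Saccharomyces cerevisiae strains carrying tRNA-Arg(CCU) gene variants at the native locus, competed in YPD at 37°C for 24 hours. Fitness relative to wild type was worked out from changes in genotype frequencies. Genotypes needed ≥ 100 starting reads, and estimates < 0.5 were set to 0.5.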

Question: With GUUGCGUUGGCGUAAUGGUAACGCGUCUCCCUCCUAAGGAGAAGACUCCGCGUUCGUGUCCCGUACGCAACG [C4G G48C G51C A57U G68C] as the variant, how does the yeast fitness read?
Answer: Its yeast fitness is 0.55.

Question: Which yeast fitness does the source give for GUUGCGUUGGCGUAAUGCUAACGCGUCUCCCUCCUAAGGAGAAGACUGCGGGUUCGUGUCCCGUACGGAACG [C4G G18C A57U] here?
Answer: The yeast fitness was at most 0.5.

Question: With GUUGCGUUGGCGUAAUGGUAACGCGUCUCCCUCCUAAGGAGAACACAGCGGGUUCGAGUCCCGUACGGAACG [C4G G44C U47A] as the variant, how does the yeast fitness read?
Answer: The yeast fitness was 0.592.

Question: Which yeast fitness does the source give for GUUGCGUUGGCGUAAUGCUAACGCGUCUCCCUCCUAAGGAGAAGACUGCGGGUUCGAGUCCCGAACGGAACG [C4G G18C U64A] here?
Answer: The yeast fitness was at most 0.5.

Question: Which yeast fitness does the source give for GUUGCGUUGGCGUAAUAGUAACGCGUCUCCCUCCUAAGGAGAAGACUGCGGAUUCGAGUCCCGUACGGAACG [C4G G17A G52A] here?
Answer: Its yeast fitness is at most 0.5.

Question: For GUUGCGUUGGCGUAAUGGUAACCCGUCUCCCUCCUAAGGAGAAGACUGCGGGUUCGAGUCUCGUACGGAACG [C4G G23C C61U], which yeast fitness is on record?
Answer: Its yeast fitness is at most 0.5.

Question: For GUUGCGUUGGCGUAAUGCUAACGCGUCUCCCUCCUAAGGAGAAGACUGCGGGUUCGAGUCCCGUUCGGAACG [C4G G18C A65U], which yeast fitness is on record?
Answer: Its yeast fitness is at most 0.5.

Question: Which yeast fitness does the source give for GUUGCGUUGGCGUAAUGGUAACACGUCUCCCUCCUGAGGAGAAGACUGCGGGUUCGAGUCCCGUACGUAACG [C4G G23A A36G G68U] here?
Answer: The yeast fitness was at most 0.5.

Question: Which yeast fitness does the source give for GUUGCGUUGGCGUAAUGCUAACGCGUCUCCCUCCUAAGGAGAAGACUGCGGGUUCGAGUCCGGUACGGAACG [C4G G18C C62G] here?
Answer: The yeast fitness was at most 0.5.

Question: For GUUGCGUUGGCGUAAUGGUAACGCAUCUCCCUCCUAAGGAGAAGACUGCGGGUUCGAGUCCCGUACGGAACG [C4G G25A], which yeast fitness is on record?
Answer: The yeast fitness was 0.894.

Question: Which yeast fitness does the source give for GUUGCGUUGGCGUAAUGGUAACCCGUCUCCCUCCUAAGGAGAAGACUGCGGAUCCGAGUCCCGUACGGAACG [C4G G23C G52A U54C] here?
Answer: Its yeast fitness is at most 0.5.

Question: For GUUGCGUUGGCGUAAUAGUAACGCGUCUCUCUCCUAAGGAGAAGACUGCGGGUUCGAGUCCCGUACGGAACG [C4G G17A C30U], which yeast fitness is on record?
Answer: The yeast fitness was at most 0.5.

Question: Which yeast fitness does the source give for GUUGCGUUGGCGUAAUGGUAACGCGUCUCCCUCCUAAGGAGAAGACUGCGGGUUCGAAUCCCGUACUGCACG [C4G G58A G67U A69C] here?
Answer: The yeast fitness was 0.542.

Question: For GUUGCGUUGGCGUAAUAGUAACGCGUCUCCCUCCUAAGGAGAAGACUGCGAGUUCGAGUCCCGUAUGGAACG [C4G G17A G51A C66U], which yeast fitness is on record?
Answer: The yeast fitness was at most 0.5.

Question: For GUUGCGUUGGCGUAAUGGUAACCCGUCUCCCUCCUAAGGAGAAGACUGCGGGUUCGAGUCCCGUACCGAACG [C4G G23C G67C], which yeast fitness is on record?
Answer: The yeast fitness was at most 0.5.

Question: Which yeast fitness does the source give for GUUGCGUUGGCGUAAUGGUAACGCGUCUCCCUCCUAAGGAGAAGACUCCGGGUUCGAGUCCCGUACCGAACG [C4G G48C G67C] here?
Answer: Its yeast fitness is 0.542.

Question: Which yeast fitness does the source give for GUUGCGUUGGCGUAAUGGUAACGCAUCUCCCUCCUAAGGAGAAGACUGCGGGUGCGAGUCCCGUACGGAACG [C4G G25A U54G] here?
Answer: The yeast fitness was at most 0.5.

Question: Which yeast fitness does the source give for GUUGCGUUGGCGUAAUGCUAACGCGUCUCCCUGCUAAGGAAAAGACUGCGGGUUCGAGUCCCGUACGGAACG [C4G G18C C33G G41A] here?
Answer: The yeast fitness was at most 0.5.

Question: Which yeast fitness does the source give for GUUGCGUUGGCGUAAUGGUAACCCGUCUUCCUCCUAAGGAGAAGACUGCGGGUUCGAGUCCCGUACGGAACG [C4G G23C C29U] here?
Answer: The yeast fitness was 0.501.

Question: Which yeast fitness does the source give for GUUGCGUUGGCGUAAUGCUAACGCGUCUCCCUCCUAAGGAGAAGACUGCGGGUUCGAGUCCCAUACGGAACG [C4G G18C G63A] here?
Answer: Its yeast fitness is at most 0.5.

Question: Which yeast fitness does the source give for GUUGCGUUGGCGUAAUGGUAACGCGUCUCCCUCCUAAGAAGAAGACUGCGGGUUCGAGUCCCGUCCGGAACG [C4G G39A A65C] here?
Answer: The yeast fitness was at most 0.5.

Question: With GUUGCGUUGGCGUAAUGGUAACGCGUCUCCCUCCUAAGAAGAAGACUGCGGGUUCGAGUCCCGUUCGGAACG [C4G G39A A65U] as the variant, how does the yeast fitness read?
Answer: The yeast fitness was 0.576.

Question: Which yeast fitness does the source give for GUUGCGUUGGCGUAAUGGUAACGCGUCUCCCUCCUAAGGAGAAGACUGCGGGUUCCAGUCCCGUACGGAACG [C4G G56C] here?
Answer: The yeast fitness was 0.699.

Question: Which yeast fitness does the source give for GUUGCGUUGGCGUAAUGGUAACGCGUCUCCCUCCUAAGGACAAGAAUGCGGGUUCGAGUCCCGUACGGAACG [C4G G41C C46A] here?
Answer: The yeast fitness was 0.709.

Question: Which yeast fitness does the source give for GUUGCGUUGGCGUAAUGGUAACACGUCUGCCUCCUACGGAGAAGACUGCGGGUUCGAGUGCCGUACGGAACG [C4G G23A C29G A37C C60G] here?
Answer: Its yeast fitness is 0.808.

Question: For GUUGCGUUGGCGUAAUGCUAACGCGUCUCCCUCCUAAGGAGAAGACUGCGAGUUCGAGUCCCGUACGGAACG [C4G G18C G51A], which yeast fitness is on record?
Answer: Its yeast fitness is at most 0.5.

Question: Which yeast fitness does the source give for GUUGCGUUGGCGUAAUGGUAACGCGUCUCCCUCCUAAGGACAAGACUGCGGGUUCGAGUCCCGUACGGAACG [C4G G41C] here?
Answer: Its yeast fitness is 0.834.

Question: Which yeast fitness does the source give for GUUGCGUUGGCGUAAUGGUAACGCAUCUCCCUCCUAAGGAGAAGACUGCGGGUUCGAGUGCGGUACGGAACG [C4G G25A C60G C62G] here?
Answer: Its yeast fitness is 0.57.

Question: With GUUGCGUUGGCGUAAUGGUAACGCGUCUCCCUCCUAAGGAGAAGACUGCGGGUUCGAAUCCCGUACGGAACG [C4G G58A] as the variant, how does the yeast fitness read?
Answer: The yeast fitness was 1.05.

Question: With GUUGCGUUGGCGUAAUGGUAACGCGUCUCCCUCCUAAGGAGAAGACUGCGGGUUCGACUCCCGUACGGAACG [C4G G58C] as the variant, how does the yeast fitness read?
Answer: Its yeast fitness is 1.1.

Question: Which yeast fitness does the source give for GUUGCGUUGGCGUAAUGCUAACGCGUCUCCCUCCUAAGGAGAAGACUGCGGGUUCGAGUCCCGUACGGAACG [C4G G18C] here?
Answer: Its yeast fitness is 0.599.

Question: Which yeast fitness does the source give for GUUGCGUUGGCGUAAUAGUAACGCGUCUCCCUCCUAAGGAGAAGACUGCGGGUUCGAGUCCCGUACGGAGCG [C4G G17A A70G] here?
Answer: Its yeast fitness is 0.567.

Question: With GUUGCGUUGGCGUAAUGGUAACCCGUCUCCCUCCUAAGGAGAAGUCUGCGGGUUCGAGUCCCGUACGGAACG [C4G G23C A45U] as the variant, how does the yeast fitness read?
Answer: The yeast fitness was at most 0.5.

Question: For GUUGCGUUGGCGUAAUGCUAACGCGUCUCCCUCCUAAGGAGAAGACUGCGGGUUCGAGUCCCGUACGGACCG [C4G G18C A70C], which yeast fitness is on record?
Answer: The yeast fitness was 0.508.

Question: With GUUGCGUUGGCGUAAUGGUAACGCGUCUCCCUCCUAAGGAGAAACCUGCGGGUUCGAGUCCCGUACGGAACG [C4G G44A A45C] as the variant, how does the yeast fitness read?
Answer: Its yeast fitness is at most 0.5.

Question: Which yeast fitness does the source give for GUUGCGUUGGCGUAAUGGUAACCCGUCUCCCUCCUAAGGAGAAGACUGCGGGUUCCAGUCCCGUACGGAACG [C4G G23C G56C] here?
Answer: The yeast fitness was at most 0.5.

Question: Which yeast fitness does the source give for GUUGCGUUGGCGUAAUGCUAACGCGUCUCCCUCCUAAGGAGAAGACUGCGGGUUCGAGUCCCGUACGCAACG [C4G G18C G68C] here?
Answer: The yeast fitness was 0.636.

Question: For GUUGCGUUGGCGUAAUGGUAACGCGUCUCCCUCCUAAGGAAAAGACUGCGGGUUCGAGUCCCGUAUGGAACG [C4G G41A C66U], which yeast fitness is on record?
Answer: The yeast fitness was 0.525.
